Data as given in ChEMBL document CHEMBL1250501, “Anti-tubercular agents. Part 5: synthesis and biological evaluation of benzothiadiazine 1,1-dioxide based congeners” (Eur J Med Chem, 2010).
≈ marks a conversion by molar mass, not a printed value. Calls of active or inactive are those of the source. The rule behind the calls is not given here.

Tests used:
[1] = test system: Staphylococcus aureus; assay: Antibacterial activity against Staphylococcus aureus at 10 ug/ml after 18 hrs by cup plate method; assay type: functional
Outline: (§1)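 Agar well diffusion on Mueller-Hinton agar. Inoculum was adjusted to a 0.5 McFarland standard (about […] × 10⁸ CFU/mL) and swabbed over the plate three times, rotating about 60° each time, then the rim was swabbed. Compounds in DMSO went into duplicate 6 mm wells. Plates were incubated at 37 °C for 18 h and inhibition zone diameter read to the nearest mm. DMSO negative control; streptomycin and ciprofloxacin positive controls.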

[2] = test system: Aspergillus niger; assay: Antifungal activity against Aspergillus niger at 50 ug/ml after 48 hrs by cup plate method; assay type: functional, organism-based
Outline: (§2)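 Agar well (cup plate) diffusion on potato dextrose agar 39 g/L, with compounds dissolved in DMSO. Plates were incubated at 28 ± 2 °C for 48 h and inhibition zones measured to the nearest mm. Three replicates per treatment. Amphotericin B positive control; solvent control included.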

[3] = test system: Mycobacterium tuberculosis; assay: Antimycobacterial activity against Mycobacterium tuberculosis H37Rv after 3 to 4 weeks by broth microdilution assay; assay type: functional
Outline: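 MIC by broth microdilution on compounds active in a single-concentration primary screen. Plates incubated 3–4 weeks at 37 °C in a CO₂ incubator. Wells read visually for absence of growth turbidity.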

[4] = test system: Klebsiella pneumoniae; assay: Antibacterial activity against Klebsiella pneumoniae at 100 ug/ml after 18 hrs by cup plate method; assay type: functional; outline: as §1
[5] = test system: Klebsiella pneumoniae; assay: Antibacterial activity against Klebsiella pneumoniae at 25 ug/ml after 18 hrs by cup plate method; assay type: functional; conditions: read-out: DIZ; outline: as §1
[6] = test system: Pseudomonas aeruginosa; assay: Antibacterial activity against Pseudomonas aeruginosa at 50 ug/ml after 18 hrs by cup plate method; assay type: functional; conditions: read-out: DIZ; outline: as §1
[7] = test system: Aspergillus sp.; assay: Antifungal activity against Aspergillus sp. at 50 ug/ml after 48 hrs by cup plate method; assay type: functional; outline: as §2
[8] = test system: Aspergillus niger; assay: Antifungal activity against Aspergillus niger at 25 ug/ml after 48 hrs by cup plate method; assay type: functional, organism-based; outline: as §2
[9] = test system: Aspergillus sp.; assay: Antifungal activity against Aspergillus sp. at 25 ug/ml after 48 hrs by cup plate method; assay type: functional; outline: as §2
[10] = test system: Staphylococcus epidermidis; assay: Antibacterial activity against Staphylococcus epidermidis at 50 ug/ml after 18 hrs by cup plate method; assay type: functional; conditions: read-out: DIZ; outline: as §1
[11] = test system: Candida albicans; assay: Antifungal activity against Candida albicans MTCC 227 at 50 ug/ml after 48 hrs by cup plate method; assay type: functional
Outline: (§3)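 Agar well (cup plate) diffusion on potato dextrose agar 39 g/L. Compounds dissolved in DMSO and loaded into 6 mm wells. Incubated at 28 ± 2 °C for 48 h. Inhibition zone diameter measured to the nearest millimetre, three replicates per treatment. DMSO solvent as negative control, amphotericin B as positive control.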

[12] = test system: Aspergillus sp.; assay: Antifungal activity against Aspergillus sp. at 75 ug/ml after 48 hrs by cup plate method; assay type: functional; outline: as §2
[13] = test system: Pseudomonas aeruginosa; assay: Antibacterial activity against Pseudomonas aeruginosa at 25 ug/ml after 18 hrs by cup plate method; assay type: functional; conditions: read-out: DIZ; outline: as §1
[14] = test system: Staphylococcus epidermidis; assay: Antibacterial activity against Staphylococcus epidermidis at 10 ug/ml after 18 hrs by cup plate method; assay type: functional; conditions: read-out: DIZ; outline: as §1
[15] = test system: Staphylococcus aureus; assay: Antibacterial activity against Staphylococcus aureus at 100 ug/ml after 18 hrs by cup plate method; assay type: functional; conditions: read-out: DIZ; outline: as §1
[16] = test system: Staphylococcus aureus; assay: Antibacterial activity against Staphylococcus aureus at 50 ug/ml after 18 hrs by cup plate method; assay type: functional; conditions: read-out: DIZ; outline: as §1
[17] = test system: Pseudomonas aeruginosa; assay: Antibacterial activity against Pseudomonas aeruginosa at 100 ug/ml after 18 hrs by cup plate method; assay type: functional; outline: as §1
[18] = test system: Klebsiella pneumoniae; assay: Antibacterial activity against Klebsiella pneumoniae at 50 ug/ml after 18 hrs by cup plate method; assay type: functional; conditions: for zone of inhibition at 50 µg/mL: read-out: DIZ; outline: as §1
[19] = test system: Aspergillus sp.; assay: Antifungal activity against Aspergillus sp. at 100 ug/ml after 48 hrs by cup plate method; assay type: functional; outline: as §2
[20] = test system: Bacillus subtilis; assay: Antibacterial activity against Bacillus subtilis at 10 ug/ml after 18 hrs by cup plate method; assay type: functional; conditions: read-out: DIZ; outline: as §1
[21] = test system: Staphylococcus aureus; assay: Antibacterial activity against Staphylococcus aureus at 75 ug/ml after 18 hrs by cup plate method; assay type: functional; conditions: read-out: DIZ; outline: as §1
[22] = test system: Klebsiella pneumoniae; assay: Antibacterial activity against Klebsiella pneumoniae at 10 ug/ml after 18 hrs by cup plate method; assay type: functional; outline: as §1
[23] = test system: Escherichia coli; assay: Antibacterial activity against Escherichia coli at 100 ug/ml after 18 hrs by cup plate method; assay type: functional; outline: as §1
[24] = test system: Staphylococcus aureus; assay: Antibacterial activity against Staphylococcus aureus at 25 ug/ml after 18 hrs by cup plate method; assay type: functional; conditions: read-out: DIZ; outline: as §1
[25] = test system: Candida albicans; assay: Antifungal activity against Candida albicans MTCC 227 at 25 ug/ml after 48 hrs by cup plate method; assay type: functional; outline: as §3
[26] = test system: Aspergillus niger; assay: Antifungal activity against Aspergillus niger at 75 ug/ml after 48 hrs by cup plate method; assay type: functional; outline: as §2
[27] = test system: Aspergillus niger; assay: Antifungal activity against Aspergillus niger at 100 ug/ml after 48 hrs by cup plate method; assay type: functional; outline: as §2
[28] = test system: Klebsiella pneumoniae; assay: Antibacterial activity against Klebsiella pneumoniae at 75 ug/ml after 18 hrs by cup plate method; assay type: functional; conditions: read-out: DIZ; outline: as §1
[29] = test system: Bacillus subtilis; assay: Antibacterial activity against Bacillus subtilis at 50 ug/ml after 18 hrs by cup plate method; assay type: functional; outline: as §1
[30] = test system: Staphylococcus epidermidis; assay: Antibacterial activity against Staphylococcus epidermidis at 75 ug/ml after 18 hrs by cup plate method; assay type: functional; conditions: read-out: DIZ; outline: as §1
[31] = test system: Bacillus subtilis; assay: Antibacterial activity against Bacillus subtilis at 100 ug/ml after 18 hrs by cup plate method; assay type: functional; outline: as §1
[32] = test system: Pseudomonas aeruginosa; assay: Antibacterial activity against Pseudomonas aeruginosa at 75 ug/ml after 18 hrs by cup plate method; assay type: functional; conditions: read-out: DIZ; outline: as §1
[33] = test system: Candida albicans; assay: Antifungal activity against Candida albicans MTCC 227 at 75 ug/ml after 48 hrs by cup plate method; assay type: functional; conditions: MTCC 227, 48 h, read-out: IZ; outline: as §3
[34] = test system: Pseudomonas aeruginosa; assay: Antibacterial activity against Pseudomonas aeruginosa at 10 ug/ml after 18 hrs by cup plate method; assay type: functional; outline: as §1
[35] = test system: Staphylococcus epidermidis; assay: Antibacterial activity against Staphylococcus epidermidis at 100 ug/ml after 18 hrs by cup plate method; assay type: functional; outline: as §1
[36] = test system: Escherichia coli; assay: Antibacterial activity against Escherichia coli at 75 ug/ml after 18 hrs by cup plate method; assay type: functional; conditions: read-out: DIZ; outline: as §1
[37] = test system: Escherichia coli; assay: Antibacterial activity against Escherichia coli at 50 ug/ml after 18 hrs by cup plate method; assay type: functional; conditions: read-out: DIZ; outline: as §1
[38] = test system: Candida albicans; assay: Antifungal activity against Candida albicans MTCC 227 at 100 ug/ml after 48 hrs by cup plate method; assay type: functional; conditions: MTCC 227, 48 h, read-out: IZ; outline: as §2
[39] = test system: Staphylococcus epidermidis; assay: Antibacterial activity against Staphylococcus epidermidis at 25 ug/ml after 18 hrs by cup plate method; assay type: functional; conditions: read-out: DIZ; outline: as §1

CN1C(N2CCN(Cc3ccc([N+](=O)[O-])o3)CC2)=NS(=O)(=O)c2ccccc21
diameter of the inhibition zone (DIZ) [1]: inactive
inhibition zone (IZ) [2]: inactive
MIC [3]: 8 µg/mL (≈ 19.7 µM)
zone of inhibition at 100 µg/mL ([4]; read-out: DIZ): 19 mm
zone of inhibition at 25 µg/mL [5]: 12 mm
zone of inhibition at 50 µg/mL [6]: 10 mm
inhibition zone (IZ) [7]: inactive
inhibition zone (IZ) [8]: inactive
inhibition zone (IZ) [9]: inactive
zone of inhibition at 50 µg/mL [10]: 15 mm
zone of inhibition at 50 µg/mL ([11]; MTCC 227, 48 h, read-out: IZ): 11 mm
inhibition zone (IZ) [12]: inactive
zone of inhibition at 25 µg/mL [13]: 12 mm
zone of inhibition at 10 µg/mL [14]: 10 mm
zone of inhibition at 100 µg/mL [15]: 17 mm
zone of inhibition at 50 µg/mL [16]: 14 mm
zone of inhibition at 100 µg/mL ([17]; read-out: DIZ): 17 mm
zone of inhibition at 50 µg/mL [18]: 10 mm
inhibition zone (IZ) [19]: inactive
zone of inhibition at 10 µg/mL [20]: 9 mm
zone of inhibition at 75 µg/mL [21]: 17 mm
diameter of the inhibition zone (DIZ) [22]: inactive
zone of inhibition at 100 µg/mL ([23]; read-out: DIZ): 26 mm
zone of inhibition at 25 µg/mL [24]: 10 mm
inhibition zone (IZ) [25]: inactive
inhibition zone (IZ) [26]: inactive
inhibition zone (IZ) [27]: inactive
zone of inhibition at 75 µg/mL [28]: 17 mm
diameter of the inhibition zone (DIZ) [29]: inactive
zone of inhibition at 75 µg/mL [30]: 18 mm
zone of inhibition at 100 µg/mL ([31]; read-out: DIZ): 23 mm
zone of inhibition at 75 µg/mL [32]: 17 mm
zone of inhibition at 75 µg/mL [33]: 14 mm
diameter of the inhibition zone (DIZ) [34]: inactive
zone of inhibition at 100 µg/mL ([35]; read-out: DIZ): 24 mm
zone of inhibition at 75 µg/mL [36]: 29 mm
zone of inhibition at 50 µg/mL [37]: 15 mm
zone of inhibition at 100 µg/mL [38]: 18 mm
zone of inhibition at 25 µg/mL [39]: 13 mm

O=C(O)c1cn(C2CC2)c2cc(N3CCNCC3)c(F)cc2c1=O [CIPROFLOXACIN]
zone of inhibition at 25 µg/mL [5]: 21 mm
zone of inhibition at 50 µg/mL [6]: 30 mm
zone of inhibition at 50 µg/mL [10]: 34 mm
inhibition zone (IZ) [11]: inactive
zone of inhibition at 25 µg/mL [13]: 40 mm
zone of inhibition at 50 µg/mL [16]: 26 mm
zone of inhibition at 50 µg/mL [18]: 20 mm
zone of inhibition at 50 µg/mL ([29]; read-out: DIZ): 32 mm
zone of inhibition at 50 µg/mL [37]: 38 mm

CN1C(N2CCN(C(=O)c3ccc([N+](=O)[O-])o3)CC2)=NS(=O)(=O)c2ccccc21
MIC [3]: 16 µg/mL (≈ 38.1 µM)
diameter of the inhibition zone (DIZ) [4]: inactive
zone of inhibition at 50 µg/mL [6]: 10 mm
zone of inhibition at 50 µg/mL [10]: 10 mm
inhibition zone (IZ) [11]: inactive
zone of inhibition at 100 µg/mL [15]: 18 mm
zone of inhibition at 50 µg/mL [16]: 17 mm
diameter of the inhibition zone (DIZ) [17]: inactive
diameter of the inhibition zone (DIZ) [18]: inactive
diameter of the inhibition zone (DIZ) [23]: inactive
diameter of the inhibition zone (DIZ) [29]: inactive
diameter of the inhibition zone (DIZ) [31]: inactive
diameter of the inhibition zone (DIZ) [35]: inactive
zone of inhibition at 50 µg/mL [37]: 9 mm
zone of inhibition at 100 µg/mL [38]: 12 mm
